According to ChEMBL document CHEMBL1177801, “Structure-based design and synthesis of pyrrole derivatives as MEK inhibitors” (Bioorg Med Chem Lett, 2010):
pEC50, pIC50: −log10 of the molar value. The source made the active and inactive calls. The calls are words filed in the database; no cut-off is given here.

Key:
[1] = Half life in rat liver microsomes; format: ADME, Microsome
[2] = Half life in human liver microsomes; format: ADME, Microsome
COLO 205 = assay: Cytotoxicity against human COLO205 cells expressing b-Raf V600E mutant after 72 hrs by MTS assay; format: functional, cell-based; conditions: COLO 205, 72 h
In short: (§1)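 Human BRAF(V600E) line seeded at 3000–10,000 cells per 96 well, allowed 16 h at 37 °C in humidified 5% CO2. Then exposed 72 h to an eleven-point compound dilution in duplicate. NADH measured by MTS tetrazolium conversion, read at OD 490 nm. EC50 taken from compound concentration vs total NADH.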

A-375 = assay: Cytotoxicity against human A375 cells expressing b-Raf V600E mutant after 72 hrs by MTS assay; format: functional, cell-based; conditions: A-375, 72 h; in short: as §1
[3] = target: Dual specificity mitogen-activated protein kinase kinase 1 (Homo sapiens, UniProt Q02750); assay: Inhibition of MEK1 by cascade assay method
In short: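 Cascade format, compounds serially diluted in DMSO, then in 50 mM HEPES pH 7.3, 10 mM NaCl, 10 mM MgCl2, 0.01% Brij35, 1 mM DTT. Reaction started with 1 nM MEK1 and 400 µM ATP (also run at 10 µM). Product read by IMAP fluorescence polarization. IC50 fitted with standard models.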

[4] = target: Protein kinase C alpha type (Homo sapiens) (UniProt P17252); assay: Inhibition of PKCalpha at 10 uM
[5] = target: Epidermal growth factor receptor (Homo sapiens) (UniProt P00533); assay: Inhibition of EGFR at 10 uM
[6] = target: Tyrosine-protein kinase SYK (Homo sapiens) (UniProt P43405); assay: Inhibition of Syk at 10 uM
[7] = target: Insulin receptor (Homo sapiens) (UniProt P06213); assay: Inhibition of insulin receptor at 10 uM
[8] = target: Calcium/calmodulin-dependent protein kinase type 1D (Homo sapiens) (UniProt Q8IU85); assay: Inhibition of CamK1delta at 10 uM
[9] = target: RAC-gamma serine/threonine-protein kinase (Homo sapiens) (UniProt Q9Y243); assay: Inhibition of AKT3 at 10 uM
[10] = target: Proto-oncogene tyrosine-protein kinase Src (Homo sapiens) (UniProt P12931); assay: Inhibition of c-SRC at 10 uM
[11] = target: 3-phosphoinositide-dependent protein kinase 1 (PDPK1) (Homo sapiens) (UniProt O15530); assay: Inhibition of PDK1 at 10 uM
[12] = target: Angiopoietin-1 receptor (Homo sapiens) (UniProt Q02763); assay: Inhibition of Tie2 at 10 uM
[13] = target: Platelet-derived growth factor receptor beta (Homo sapiens) (UniProt P09619); assay: Inhibition of PDGFRbeta at 10 uM
[14] = target: Cyclin-dependent kinase 2/cyclin A (Homo sapiens) (UniProt P24941+P20248+P78396); assay: Inhibition of CDK2/cyclinA at 10 uM; format: protein-complex assay
[15] = target: RAF proto-oncogene serine/threonine-protein kinase (Homo sapiens) (UniProt P04049); assay: Inhibition of c-RAF at 10 uM
[16] = target: Mitogen-activated protein kinase 14 (Homo sapiens) (UniProt Q16539); assay: Inhibition of P38alpha at 10 uM
[17] = target: Serine/threonine-protein kinase PLK3 (Homo sapiens) (UniProt Q9H4B4); assay: Inhibition of PLK3 at 10 uM
[18] = target: Hepatocyte growth factor receptor (Homo sapiens) (UniProt P08581); assay: Inhibition of c-Met at 10 uM
[19] = target: Glycogen synthase kinase-3 beta (Homo sapiens) (UniProt P49841); assay: Inhibition of GSK3-beta at 10 uM
[20] = target: Tyrosine-protein kinase ABL1 (Homo sapiens) (UniProt P00519); assay: Inhibition of Abl1 at 10 uM
[21] = target: T1, Tyrosine-protein kinase JAK3 (Homo sapiens) (UniProt P52333); assay: Inhibition of JAK3 at 10 uM
T1 sequence (whole entry): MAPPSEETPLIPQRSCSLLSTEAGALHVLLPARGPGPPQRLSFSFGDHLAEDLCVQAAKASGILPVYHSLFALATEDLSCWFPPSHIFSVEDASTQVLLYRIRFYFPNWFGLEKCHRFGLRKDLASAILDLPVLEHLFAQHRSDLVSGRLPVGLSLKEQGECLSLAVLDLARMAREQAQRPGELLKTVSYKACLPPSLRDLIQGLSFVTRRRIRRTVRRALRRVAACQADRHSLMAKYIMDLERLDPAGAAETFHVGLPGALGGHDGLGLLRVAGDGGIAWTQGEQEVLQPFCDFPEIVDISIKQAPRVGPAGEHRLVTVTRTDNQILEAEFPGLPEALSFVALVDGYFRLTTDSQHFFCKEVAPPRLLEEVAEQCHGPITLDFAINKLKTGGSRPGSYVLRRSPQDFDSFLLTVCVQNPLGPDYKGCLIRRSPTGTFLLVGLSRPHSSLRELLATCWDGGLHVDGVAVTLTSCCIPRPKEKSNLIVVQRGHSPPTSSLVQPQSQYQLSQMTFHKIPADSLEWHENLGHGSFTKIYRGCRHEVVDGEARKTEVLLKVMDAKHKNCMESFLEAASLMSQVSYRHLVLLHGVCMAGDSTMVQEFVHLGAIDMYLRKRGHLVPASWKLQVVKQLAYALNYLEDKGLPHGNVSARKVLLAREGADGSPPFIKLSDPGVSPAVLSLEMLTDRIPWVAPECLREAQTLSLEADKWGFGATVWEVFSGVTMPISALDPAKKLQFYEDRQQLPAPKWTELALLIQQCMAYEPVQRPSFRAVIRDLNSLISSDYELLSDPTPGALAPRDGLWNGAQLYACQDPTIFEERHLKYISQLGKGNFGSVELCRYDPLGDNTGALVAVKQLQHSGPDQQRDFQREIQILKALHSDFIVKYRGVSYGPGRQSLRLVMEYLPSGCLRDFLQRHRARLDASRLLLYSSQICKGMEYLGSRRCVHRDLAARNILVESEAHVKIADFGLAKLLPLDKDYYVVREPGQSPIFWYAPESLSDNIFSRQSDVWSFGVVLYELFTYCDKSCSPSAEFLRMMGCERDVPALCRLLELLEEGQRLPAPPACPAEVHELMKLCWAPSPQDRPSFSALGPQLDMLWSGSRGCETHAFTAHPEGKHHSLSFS

[22] = Clearance in rat at 1 mg/kg, iv and 5 mg/kg, po; format: ADME, organism-based; conditions: in vivo
[23] = Oral bioavailability in rat at 5 mg/kg; format: ADME, organism-based; conditions: in vivo
[24] = Mean residence time in rat at 1 mg/kg, iv; format: ADME, organism-based; design: dose 1 mg/kg, route intravenous; conditions: in vivo
[25] = Mean residence time in rat at 5 mg/kg, po; format: ADME, organism-based; design: dose 5 mg/kg, route oral; conditions: in vivo
[26] = Volume of distribution at steady state in rat at 1 mg/kg, iv and 5 mg/kg, po; format: ADME, organism-based; conditions: in vivo, read-out: Vdss

Sequence of Mitogen-activated protein kinase 14 (Homo sapiens) (Q16539 whole entry): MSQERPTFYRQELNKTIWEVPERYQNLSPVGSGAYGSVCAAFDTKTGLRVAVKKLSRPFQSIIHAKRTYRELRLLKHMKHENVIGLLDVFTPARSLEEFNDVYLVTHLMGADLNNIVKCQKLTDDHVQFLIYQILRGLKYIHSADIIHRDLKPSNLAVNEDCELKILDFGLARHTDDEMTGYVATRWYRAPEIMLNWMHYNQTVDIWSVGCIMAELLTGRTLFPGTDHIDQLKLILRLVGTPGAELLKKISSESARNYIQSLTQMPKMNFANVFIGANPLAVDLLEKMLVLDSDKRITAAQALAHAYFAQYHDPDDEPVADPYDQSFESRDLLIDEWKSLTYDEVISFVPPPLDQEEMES
Sequence of Tyrosine-protein kinase ABL1 (Homo sapiens) (P00519 whole entry): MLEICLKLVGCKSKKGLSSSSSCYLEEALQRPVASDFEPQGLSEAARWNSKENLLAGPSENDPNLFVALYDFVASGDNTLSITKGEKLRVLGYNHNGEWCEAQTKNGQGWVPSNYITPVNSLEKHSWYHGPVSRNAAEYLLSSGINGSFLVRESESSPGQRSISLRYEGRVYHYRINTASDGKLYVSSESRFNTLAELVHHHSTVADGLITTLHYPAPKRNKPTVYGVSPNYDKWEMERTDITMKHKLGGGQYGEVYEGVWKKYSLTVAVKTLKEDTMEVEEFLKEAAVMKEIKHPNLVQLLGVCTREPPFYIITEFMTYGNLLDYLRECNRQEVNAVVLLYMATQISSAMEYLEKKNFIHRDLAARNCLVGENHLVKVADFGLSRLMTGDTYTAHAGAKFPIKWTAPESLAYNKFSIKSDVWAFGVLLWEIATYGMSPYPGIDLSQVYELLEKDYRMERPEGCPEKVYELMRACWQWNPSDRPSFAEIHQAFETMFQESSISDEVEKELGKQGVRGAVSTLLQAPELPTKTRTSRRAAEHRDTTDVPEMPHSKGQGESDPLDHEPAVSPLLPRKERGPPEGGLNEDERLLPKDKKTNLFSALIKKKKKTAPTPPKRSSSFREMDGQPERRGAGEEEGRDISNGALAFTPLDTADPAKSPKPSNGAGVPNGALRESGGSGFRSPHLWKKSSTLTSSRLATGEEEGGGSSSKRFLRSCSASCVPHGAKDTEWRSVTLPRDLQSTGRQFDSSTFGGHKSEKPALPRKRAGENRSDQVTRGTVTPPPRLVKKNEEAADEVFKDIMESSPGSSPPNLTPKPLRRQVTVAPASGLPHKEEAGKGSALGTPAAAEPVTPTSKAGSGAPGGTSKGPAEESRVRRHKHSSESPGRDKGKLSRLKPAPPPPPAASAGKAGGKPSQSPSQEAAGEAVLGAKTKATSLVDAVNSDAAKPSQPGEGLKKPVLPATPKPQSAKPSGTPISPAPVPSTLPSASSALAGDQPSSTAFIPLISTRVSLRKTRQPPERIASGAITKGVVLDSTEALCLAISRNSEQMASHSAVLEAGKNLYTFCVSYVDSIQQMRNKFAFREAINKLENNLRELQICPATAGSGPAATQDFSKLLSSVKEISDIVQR
Sequence of Glycogen synthase kinase-3 beta (Homo sapiens) (P49841 whole entry, looked up): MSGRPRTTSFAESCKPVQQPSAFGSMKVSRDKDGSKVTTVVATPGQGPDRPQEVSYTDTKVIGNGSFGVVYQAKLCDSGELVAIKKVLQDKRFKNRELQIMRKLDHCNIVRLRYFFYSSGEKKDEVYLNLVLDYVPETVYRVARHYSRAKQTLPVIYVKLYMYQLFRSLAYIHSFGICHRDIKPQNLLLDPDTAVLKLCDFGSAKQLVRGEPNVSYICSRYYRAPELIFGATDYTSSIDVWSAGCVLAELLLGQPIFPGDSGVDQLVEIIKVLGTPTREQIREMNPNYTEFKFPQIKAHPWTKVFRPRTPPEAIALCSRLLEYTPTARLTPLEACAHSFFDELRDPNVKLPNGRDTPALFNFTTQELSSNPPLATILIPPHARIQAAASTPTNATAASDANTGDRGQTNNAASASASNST
Sequence of Epidermal growth factor receptor (Homo sapiens) (P00533 whole entry): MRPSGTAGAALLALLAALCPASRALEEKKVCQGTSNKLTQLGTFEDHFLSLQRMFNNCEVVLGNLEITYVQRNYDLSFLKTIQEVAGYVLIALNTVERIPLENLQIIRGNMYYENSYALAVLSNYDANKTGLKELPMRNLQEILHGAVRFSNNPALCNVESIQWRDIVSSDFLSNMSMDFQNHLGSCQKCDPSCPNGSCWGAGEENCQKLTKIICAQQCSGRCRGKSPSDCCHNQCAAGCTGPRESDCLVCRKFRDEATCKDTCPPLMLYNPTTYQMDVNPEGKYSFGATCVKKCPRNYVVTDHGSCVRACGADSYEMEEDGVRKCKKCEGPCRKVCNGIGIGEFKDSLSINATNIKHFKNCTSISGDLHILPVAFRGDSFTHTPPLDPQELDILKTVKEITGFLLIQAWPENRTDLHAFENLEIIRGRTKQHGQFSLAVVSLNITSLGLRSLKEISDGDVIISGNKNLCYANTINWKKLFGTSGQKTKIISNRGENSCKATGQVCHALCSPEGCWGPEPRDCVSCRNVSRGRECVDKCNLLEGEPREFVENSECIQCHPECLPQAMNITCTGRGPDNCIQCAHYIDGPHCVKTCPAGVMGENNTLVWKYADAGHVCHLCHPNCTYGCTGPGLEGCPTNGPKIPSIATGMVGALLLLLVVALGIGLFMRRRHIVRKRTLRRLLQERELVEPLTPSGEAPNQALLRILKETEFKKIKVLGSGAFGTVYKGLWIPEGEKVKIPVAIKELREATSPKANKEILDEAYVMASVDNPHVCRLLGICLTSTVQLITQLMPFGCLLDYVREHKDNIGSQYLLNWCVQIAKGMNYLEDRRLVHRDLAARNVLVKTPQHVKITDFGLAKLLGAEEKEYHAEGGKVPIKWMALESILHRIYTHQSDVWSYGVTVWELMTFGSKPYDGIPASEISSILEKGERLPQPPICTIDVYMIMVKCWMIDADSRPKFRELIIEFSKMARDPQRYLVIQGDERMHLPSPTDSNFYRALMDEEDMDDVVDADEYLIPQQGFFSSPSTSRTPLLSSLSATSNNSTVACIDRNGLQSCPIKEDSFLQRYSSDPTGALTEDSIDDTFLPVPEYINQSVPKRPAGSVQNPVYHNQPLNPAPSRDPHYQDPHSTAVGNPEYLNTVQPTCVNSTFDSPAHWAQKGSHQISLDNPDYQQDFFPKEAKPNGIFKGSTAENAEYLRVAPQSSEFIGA
Sequence of RAC-gamma serine/threonine-protein kinase (Homo sapiens) (Q9Y243 whole entry): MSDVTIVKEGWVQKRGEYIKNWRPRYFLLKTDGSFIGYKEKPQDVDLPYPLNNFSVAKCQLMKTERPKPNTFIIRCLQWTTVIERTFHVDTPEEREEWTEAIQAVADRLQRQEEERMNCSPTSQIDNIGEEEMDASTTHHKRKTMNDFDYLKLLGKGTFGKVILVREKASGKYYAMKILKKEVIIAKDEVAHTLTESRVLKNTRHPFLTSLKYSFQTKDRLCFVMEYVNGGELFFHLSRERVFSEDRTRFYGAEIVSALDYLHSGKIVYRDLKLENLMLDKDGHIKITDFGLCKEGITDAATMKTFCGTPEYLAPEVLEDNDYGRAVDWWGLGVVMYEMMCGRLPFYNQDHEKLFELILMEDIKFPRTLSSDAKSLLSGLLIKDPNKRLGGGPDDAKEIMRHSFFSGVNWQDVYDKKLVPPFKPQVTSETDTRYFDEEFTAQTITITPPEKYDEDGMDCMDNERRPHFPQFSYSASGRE
Sequence of Dual specificity mitogen-activated protein kinase kinase 1 (Q02750 whole entry): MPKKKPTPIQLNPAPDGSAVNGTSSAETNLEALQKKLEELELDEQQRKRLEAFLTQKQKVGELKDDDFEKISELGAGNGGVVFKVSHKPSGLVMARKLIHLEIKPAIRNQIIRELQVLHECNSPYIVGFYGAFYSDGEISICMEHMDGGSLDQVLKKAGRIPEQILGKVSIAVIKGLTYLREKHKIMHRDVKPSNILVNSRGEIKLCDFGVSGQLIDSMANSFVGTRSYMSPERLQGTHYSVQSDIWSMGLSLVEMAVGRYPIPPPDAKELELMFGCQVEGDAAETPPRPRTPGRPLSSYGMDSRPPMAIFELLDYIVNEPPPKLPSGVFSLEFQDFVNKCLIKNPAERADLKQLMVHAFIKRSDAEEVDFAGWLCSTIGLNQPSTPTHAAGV
Sequence of Calcium/calmodulin-dependent protein kinase type 1D (Homo sapiens) (Q8IU85 whole entry, looked up): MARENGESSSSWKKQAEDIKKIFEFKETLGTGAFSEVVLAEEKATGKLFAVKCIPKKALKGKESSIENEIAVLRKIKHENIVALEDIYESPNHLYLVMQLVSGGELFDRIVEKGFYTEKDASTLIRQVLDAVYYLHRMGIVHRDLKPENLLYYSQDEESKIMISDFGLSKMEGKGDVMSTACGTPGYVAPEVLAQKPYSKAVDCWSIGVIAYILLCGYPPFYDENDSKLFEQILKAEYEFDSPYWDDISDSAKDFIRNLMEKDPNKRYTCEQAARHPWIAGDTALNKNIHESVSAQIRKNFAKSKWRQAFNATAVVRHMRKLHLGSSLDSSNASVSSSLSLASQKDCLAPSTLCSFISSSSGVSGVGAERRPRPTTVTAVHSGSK

Row | Structure (SMILES) | half-life [1] [min] | half-life [2] [min] | pEC50 (COLO 205) | pEC50 (A-375) | pIC50 [3] | other results
1 | CC(=O)c1c(F)c(C(=O)NOC[C@@H](O)CO)c(Nc2ccc(I)cc2F)n1C | 49 | 115 | 7.24 | 7.32 | 7.72 | –
2 | CC(=O)c1cc(C(=O)O)c(Nc2ccc(I)cc2F)n1C | 7 | 123 | 5.15 | 5.58 | 7.38 | –
3 | CC(=O)c1cc(C(=O)NCCCO)c(Nc2ccc(I)cc2F)n1C | 10 | 95 | 6.89 | 6.50 | 7.05 | –
4 | CC(=O)c1cc(C(=O)N2CC(O)C2)c(Nc2ccc(I)cc2F)n1C | 13 | 15 | 7.49 | 7.01 | 7.52 | inhibition [4]: inactive; inhibition [5]: inactive; inhibition [6]: inactive; inhibition [7]: inactive; inhibition [8]: inactive; inhibition [9]: inactive; inhibition [10]: inactive; inhibition [11]: inactive; inhibition [12]: inactive; inhibition [13]: inactive; inhibition [14]: inactive; inhibition [15]: inactive; inhibition [16]: inactive; inhibition [17]: inactive; inhibition [18]: inactive; inhibition [19]: inactive; inhibition [20]: inactive; inhibition [21]: inactive
5 | CC(=O)c1cc(C(=O)NOC(CO)CO)c(Nc2ccc(I)cc2F)n1C | 16 | 90 | 7.70 | 7.48 | 7.72 | –
6 | CC(=O)c1cc(C(=O)NOC[C@@H](O)CO)c(Nc2ccc(I)cc2F)n1C | 68 | 150 | 7.96 | 7.77 | 7.96 | –
7 | CC(=O)n1cc(Nc2ccc(I)cc2F)c(C(=O)O)c1 | 20 | 29 | < 4.30 | – | 6.66 | –
8 | CC(=O)n1cc(C(=O)NOCCO)c(Nc2ccc(I)cc2F)c1C | 2 | 8 | 5.00 | – | 7.70 | –
9 | CC(=O)n1cc(C(=O)O)c(Nc2ccc(I)cc2F)c1C | 21 | 29 | 4.68 | – | 7.14 | –
10 | CC(=O)c1cc(C(=O)NOCCCO)c(Nc2ccc(I)cc2F)n1C | 13 | 43 | 6.98 | 6.75 | 7.34 | –
11 | CC(=O)c1cc(C(=O)NOC[C@H](O)CO)c(Nc2ccc(I)cc2F)n1C | 29 | > 200 | 7.48 | 7.44 | 7.70 | clearance [22]: 48 mL/min/kg; bioavailability [23]: 19%; MRT [24]: 43.2 min; MRT [25]: 444 min; Vd [26]: 2.1 L/kg
12 | CC(=O)c1cc(C(=O)N2CC(N)C2)c(Nc2ccc(I)cc2F)n1C | 64 | 55 | 7.43 | 7.41 | 8.15 | inhibition [4]: inactive; inhibition [5]: inactive; inhibition [6]: inactive; inhibition [7]: inactive; inhibition [8]: inactive; inhibition [9]: inactive; inhibition [10]: inactive; inhibition [11]: inactive; inhibition [12]: inactive; inhibition [13]: inactive; inhibition [14]: inactive; inhibition [15]: inactive; inhibition [16]: inactive; inhibition [17]: inactive; inhibition [18]: inactive; inhibition [19]: inactive; inhibition [20]: inactive; inhibition [21]: inactive
13 | CC(=O)c1c(Cl)c(C(=O)NOC[C@@H](O)CO)c(Nc2ccc(I)cc2F)n1C | 30 | 38 | 7.74 | 7.54 | 7.89 | –
14 | CC(=O)c1c(Cl)c(C(=O)NOCCO)c(Nc2ccc(I)cc2F)n1C | 6 | 7 | 8.15 | 7.55 | 7.74 | –
15 | CC(=O)c1c(F)c(C(=O)NOC[C@H](O)CO)c(Nc2ccc(I)cc2F)n1C | 28 | 107 | 7.35 | 7.14 | 7.54 | –
16 | CC(=O)n1cc(Nc2ccc(I)cc2F)c(C(=O)NOCCO)c1 | 6 | 3 | 5.51 | – | 7.96 | –
17 | CC(=O)c1c(Cl)c(C(=O)NOC[C@H](O)CO)c(Nc2ccc(I)cc2F)n1C | 23 | 52 | 7.64 | 7.34 | 7.49 | clearance [22]: 7.1 mL/min/kg; bioavailability [23]: 40%; MRT [24]: 51 min; MRT [25]: 246 min; Vd [26]: 0.361 L/kg
18 | CC(=O)c1cc(C(=O)NOCCO)c(Nc2ccc(I)cc2F)n1C | 14 | 36 | 7.92 | 7.85 | – | bioavailability [23]: 46%; MRT [24]: 55.8 min; MRT [25]: 384 min; Vd [26]: 2.9 L/kg
19 | CC(=O)c1cc(C(=O)N2CC[C@@H](O)C2)c(Nc2ccc(I)cc2F)n1C | 9 | 14 | 7.08 | 6.90 | 7.89 | inhibition [4]: inactive; inhibition [5]: inactive; inhibition [6]: inactive; inhibition [7]: inactive; inhibition [8]: inactive; inhibition [9]: inactive; inhibition [10]: inactive; inhibition [11]: inactive; inhibition [12]: inactive; inhibition [13]: inactive; inhibition [14]: inactive; inhibition [15]: inactive; inhibition [16]: inactive; inhibition [17]: inactive; inhibition [18]: inactive; inhibition [19]: inactive; inhibition [20]: inactive; inhibition [21]: inactive
